Consider 18 molecules from ChEMBL document CHEMBL1142860, “Potent antitubulin tumor cell cytotoxins based on 3-aroyl indazoles” (J Med Chem, 2007).

The subject of experiment [1] is HCT-15. Briefly: Antiproliferative activity against drug resistant HCT15 cell line expressing MDR1 by Alamar Blue assay. It counts as functional, cell-based. As to conditions: Homo sapiens. In outline:
(§1)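 Cells in exponential growth seeded at 4000–6000 per well, held 24 h at 37 °C, 5% CO2 before compound; T0 population read by AlamarBlue at time of addition. Compounds in DMSO diluted into complete medium; 72 h exposure at 37 °C, 5% CO2. Viable cells quantified with AlamarBlue; IC50 as 50% growth inhibition; triplicate.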
A general note: Alamar Blue is a resazurin reagent that responds to reducing activity.

Experiment [2] has as its system ACHN. Description: Antiproliferative activity against drug resistant ACHN cell line expressing MDR1 by Alamar Blue assay. It counts as functional, cell-based. As to conditions: Homo sapiens. In outline:
as §1

A short description of experiment [3]: Antiproliferative activity against drug sensitive Messa cell line by Alamar Blue assay. It counts as functional, cell-based. As to conditions: Homo sapiens, MES-SA. The gist of the method:
as §1

Experiment [4] can be described thus: Antiproliferative activity against drug resistant Messa/DX5 cell line expressing MDR1 by Alamar Blue assay. The experiment is classed as functional, cell-based. As to conditions: Homo sapiens, MES-SA/Dx5. In outline: as §1
Experiment [5] relates to NCI-H460. Briefly: Inhibition of proliferation of human H460 cells. It counts as functional, cell-based. In outline: as §1
The subject of experiment [6] is NCI-H69. Description: Antiproliferative activity against drug sensitive NCI-H69 cell line by Alamar Blue assay. The experiment is classed as functional, cell-based. Particulars: Homo sapiens. The gist of the method: as §1
Experiment [7] relates to H69AR. Description: Antiproliferative activity against drug resistant H69AR cell line expressing MRP1 by Alamar Blue assay. It counts as functional, cell-based. As to conditions: Homo sapiens. In outline:
as §1

Experiment [8] deals with HT-29. Description: Cytotoxicity against human HT29 cells. The experiment is classed as cell-based. In outline: (§2)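 Exponentially growing cells seeded at 4000–6000 per well and incubated 24 h (37 °C, 5% CO₂) before dosing. Cell population at time of drug addition (T₀) measured by AlamarBlue. Compounds dissolved in DMSO, diluted in complete medium, and exposed for 72 h. Viable cells quantified by AlamarBlue. IC₅₀ is 50% growth inhibition. Assays run in triplicate.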

The subject of experiment [9] is PC-3. Briefly: Cytotoxicity against human PC3 cells. It counts as cell-based. In outline:
as §2

Experiment [10] deals with HeLa. Briefly: Cytotoxicity against human HeLa cells. It counts as cell-based. In outline:
as §1

Experiment [11] is described as follows: (§3) Displacement of [3H]colchicine from tubulin in bovine brain at 500 nM. More on the design: species or system Bos taurus. In outline: (§4)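 Purified tubulin (bovine brain, HeLa or MCF-7 source) preincubated with compound 10 min at 37 °C, then [3H]colchicine added and incubated a further 30 min at 37 °C. Samples spotted on DE81 filters, washed three times to remove unbound label; bound [3H]colchicine counted by scintillation.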

The species entered for experiment [12] is Bos taurus. Described as §3. In outline:
as §4

The target in experiment [13] is Tubulin. Briefly: Displacement of [3H]colchicine from tubulin in HeLa cells. It counts as cell-based, Homo sapiens. In outline: as §4
A general note: Displacement assays read how much labelled ligand stays bound in the presence of the test substance.

Experiment [14] addresses Tubulin. Briefly: Displacement of [3H]colchicine from tubulin in MCF7 cells. The experiment is classed as cell-based, Homo sapiens. The gist of the method:
as §4

Experiment [15] in a line: Inhibition of bovine tubulin polymerization. Also on record: species or system Bos taurus. The gist of the method: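 Purified bovine tubulin incubated with compound in buffer with 10% glycerol using a commercial kit; microtubule formation followed as rise in fluorescence intensity of the reaction mixture; IC50 from concentration-dependent inhibition.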

In the case of `COc1cc2c(c(OC)c1OC)-c1ccc(OC)c(=O)cc1[C@@H](NC(C)=O)CC2` [COLCHICINE], the IC50 came to 100 nM in experiment [1], 39.8 nM in experiment [2], 6.3 nM in experiment [3] and 63 nM in experiment [4].

Turning to `COc1cc(C(=O)c2n[nH]c3c(/C=C\CO)c(OC)ccc23)cc(OC)c1OC`, in experiment [5], the IC50 was determined as 13 nM.

In experiment [5], `COc1ccc2c(C(=O)c3cc(OC)c(OC)c(OC)c3)c[nH]c2c1` yielded an IC50 of 16 nM.

As to `COc1cccc2c1C(=O)c1c(O)c3c(c(O)c1C2=O)C[C@@](O)(C(C)=O)C[C@@H]3O[C@H]1C[C@H](N)[C@H](O)[C@H](C)O1` [DAUNORUBICIN], the 50% inhibitory concentration (IC50) is more than 400 nM in experiment [1]; 63 nM in experiment [2]; 100 nM in [6]; more than 1000 nM in experiment [7]; 20 nM in experiment [3]; more than 400 nM in experiment [4].

Consider `COc1cc(C(=O)c2n[nH]c3c(C#CC(C)(C)O)c(OC)ccc23)cc(OC)c1OC`, for which, in experiment [5], the concentration for half-maximal inhibition (IC50) is 195 nM.

On to `COc1cc(C(=O)c2n[nH]c3c(CCCO)c(OC)ccc23)cc(OC)c1OC`, for which the IC50 in experiment [5] came to 283 nM. This IC50 and that of the molecule before are within 1.5-fold of each other.

Regarding `CC#Cc1c(OC)ccc2c(C(=O)c3cc(OC)c(OC)c(OC)c3)n[nH]c12`, the IC50 was 1.9 nM in [1]; 1.6 nM in [2]; 1.6 nM in [6]; 2.5 nM in [7]; 1 nM in experiment [5]; 3 nM in experiment [8]. In addition, the concentration for half-maximal inhibition (IC50) in experiment [9] is 1.1 nM; in experiment [10], 0.9 nM; in experiment [3], 1.6 nM; in [4], 1.9 nM.

As to `COc1ccc(/C=C\c2cc(OC)c(OC)c(OC)c2)cc1O` [COMBRETASTATIN A4], the IC50 in experiment [1] is 2.5 nM; in [2] it was 1.6 nM; in experiment [6] it was 1.7 nM; in [7], 2.5 nM; in [5], 10 nM; in [8], more than 1000 nM. For the same molecule, the IC50 in experiment [9] worked out at 3.2 nM; in experiment [10], 2.7 nM; in experiment [3], 1.6 nM; in experiment [4], 1.4 nM.

Consider `CC(=O)O[C@H]1C(=O)[C@@]2(C)[C@H]([C@H](OC(=O)c3ccccc3)[C@]3(O)C[C@H](OC(=O)[C@H](O)[C@@H](NC(=O)c4ccccc4)c4ccccc4)C(C)=C1C3(C)C)[C@]1(OC(C)=O)CO[C@@H]1C[C@@H]2O` [PACLITAXEL], for which the IC50 is 79.4 nM in [1]; 25 nM in experiment [2]; 1.9 nM in experiment [6]; 2.5 nM in [7]; 1.6 nM in [3]; more than 1000 nM in experiment [4].

Turning to `COc1cc(C(=O)c2n[nH]c3c(C#CCO)c(OC)ccc23)cc(OC)c1OC`, the 50% inhibitory concentration (IC50) in [1] was found to be 1.9 nM; in experiment [2], 1.6 nM; in experiment [6], 1.6 nM; in [7], 2.6 nM; in experiment [11], 500 nM; in experiment [13] it was 46 nM. Further, the IC50 was 240 nM in [14]; 6000 nM in [15]; 8 nM in [5]; 1 nM in experiment [8]; 1 nM in experiment [9]; 0.8 nM in experiment [10]. The results for the 50% inhibitory concentration (IC50) in experiment [3] and in experiment [4] were 1.7 nM and 1.8 nM, respectively. In addition, the Activity in experiment [12] amounted to 70%.

`COc1cc(C(=O)c2n[nH]c3c(C#C[C@H](C)O)c(OC)ccc23)cc(OC)c1OC` returned an IC50 in experiment [5] of 14 nM.

For `COc1cc(C(=O)c2n[nH]c3c(C#CCCCO)c(OC)ccc23)cc(OC)c1OC`, in experiment [5], 8 nM corresponded to half-maximal inhibition (IC50).

In the case of `C#Cc1c(OC)ccc2c(C(=O)c3cc(OC)c(OC)c(OC)c3)n[nH]c12`, the 50% inhibitory concentration (IC50) was 1.6 nM in experiment [2]; 2.5 nM in [6]; 2.2 nM in experiment [7]; 3 nM in experiment [5]; 1.7 nM in experiment [8]; 3 nM in experiment [9]. Besides, the values for the IC50 in [10], in experiment [3] and in [4] were 2.3 nM, 1.9 nM and 3.9 nM, respectively.

Turning to `CC[C@]1(O)C[C@@H]2CN(CCc3c([nH]c4ccccc34)[C@@](C(=O)OC)(c3cc4c(cc3OC)N(C)[C@H]3[C@@](O)(C(=O)OC)[C@H](OC(C)=O)[C@]5(CC)C=CCN6CC[C@]43[C@@H]65)C2)C1` [VINBLASTINE], the 50% inhibitory concentration (IC50) in [1] was 79.4 nM; in experiment [2], 25 nM; in [6] it was 1.6 nM; in [7], 1.6 nM; in [3], 1.6 nM; in experiment [4] it was 8.9 nM.

In turn, `COc1cc(C(=O)c2n[nH]c3c(C#C[C@@H](C)O)c(OC)ccc23)cc(OC)c1OC` yielded an IC50 in experiment [5] of 29 nM.

Turning to `COc1cc(C(=O)c2n[nH]c3c(C#CCCO)c(OC)ccc23)cc(OC)c1OC`, the IC50 in [5] was 14 nM.

In the case of `CC#Cc1c(OC)ccc2c(C(=O)c3cc(OC)c(OC)c(OC)c3)c[nH]c12`, the IC50 in experiment [5] is more than 1000 nM.

For the molecule `COc1cc(C(=O)c2n[nH]c3c(C#CCN)c(OC)ccc23)cc(OC)c1OC`, the IC50 in [5] came to 247 nM.

As usually defined, the IC50 is the concentration needed to halve the response being measured. High values mean a need for much substance, low ones inhibition by little substance.
